# Laboratory results from ChEMBL document CHEMBL1155814, “Structure-activity correlations for beta-phenethylamines at human trace amine receptor 1” (Bioorg Med Chem, 2008).
# The source made the active and inactive calls.
# How the values were obtained:
# Format in all cases: functional, cell-based
# [1] = molecular target: T1, Trace amine-associated receptor 1 (Homo sapiens, UniProt Q96RJ0); test: (§1) Agonist activity at human trace amine associated receptor 1 expressed in RD-HGA16 CHO-K1 cells coexpressed with Galpha16 protein assessed as internal calcium mobilization by calcium 3 assay
# T1 sequence (Q96RJ0 whole entry): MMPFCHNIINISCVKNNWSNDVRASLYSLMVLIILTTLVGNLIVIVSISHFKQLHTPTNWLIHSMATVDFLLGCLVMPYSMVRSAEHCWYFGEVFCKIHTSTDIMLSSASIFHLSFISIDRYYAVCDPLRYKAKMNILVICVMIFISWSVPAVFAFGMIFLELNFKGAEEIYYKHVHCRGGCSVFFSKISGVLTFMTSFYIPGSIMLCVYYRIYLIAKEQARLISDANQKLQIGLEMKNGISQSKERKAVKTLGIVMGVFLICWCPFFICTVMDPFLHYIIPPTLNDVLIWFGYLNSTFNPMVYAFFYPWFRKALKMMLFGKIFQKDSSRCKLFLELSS
# Summary of the method: (§2)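 Unmodified human TAAR1 stably expressed in CHO cells carrying Galpha16 (RD-HGA16). Cells seeded at 30,000/well in HAM's F-12 with 10% FBS, 400 ug/mL hygromycin and 400 µg/mL geneticin, overnight at 37 °C, 5% CO2. Loaded 1 h at 37 °C with Calcium 3 dye at 1/3 kit strength. Basal signal recorded 13 sec before compound addition. Compounds tested at 7–8 concentrations in duplicate. A six-point β-PEA curve was run on each plate.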
# [2] = molecular target: T2, Trace amine-associated receptor 1 (Homo sapiens) (UniProt Q96RJ0); test: Agonist activity at human trace amine associated receptor 1 expressed in RD-HGA16 CHO-K1 cells coexpressed with Galpha16 protein assessed as internal calcium mobilization by calcium 3 assay relative to 2-phenylethanamine
# T2 sequence (whole entry): T1 sequence (Q96RJ0 whole entry)
# Summary of the method: as §2, with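 “strength. Fluorescence read from the bottom at 485/525 nm, 515 cutoff.” for “strength.”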
# [3] = molecular target: T2, Trace amine-associated receptor 1 (Homo sapiens); test: as §1; summary of the method: as §2
# [4] = molecular target: T2, Trace amine-associated receptor 1 (Homo sapiens); test: Agonist activity at human trace amine associated receptor 1 expressed in AV12-664 cells coexpressed with rat […] protein assessed as cAMP accumulation relative to 2-phenylethanamine
# [5] = molecular target: T1, Trace amine-associated receptor 1; test: Agonist activity at human trace amine associated receptor 1 expressed in AV12-664 cells coexpressed with rat GalphaS protein assessed as cAMP accumulation
Compound,EC50 [1],Emax [2],Activity [3],Emax [4],EC50 [5]
NCCc1ccc([N+](=O)[O-])cc1,167 µM,,,,
COc1ccccc1CCN,0.144 µM,95%,,,
CNCCc1ccccc1Br,0.205 µM,93%,,,
NCCc1ccccc1Br,0.057 µM,89%,,,
CN(C)CCc1ccccc1F,1.29 µM,75%,,,
C[C@@H](N)Cc1ccccc1,,64%,,,
CN(C)CCc1ccc(F)cc1,19.1 µM,71%,,,
NCCc1ccccc1 [PHENETHYLAMINE],0.129 µM,100%,,,
CC(C)(C)c1ccc(CCN)cc1,5110 µM,,,,
CNCCc1cccc(F)c1,0.53 µM,88%,,,
NCCc1ccc(F)cc1,0.74 µM,81%,,,
COc1cc(OC)c(OC)cc1CCN,,,inactive,,
NCCc1cccc(Cl)c1Cl,1.16 µM,84%,,,
CNCCc1ccccc1Cl,0.16 µM,70%,,,
N[C@@H]1C[C@H]1c1ccccc1 (relative stereo),1.51 µM,72%,,,
CN(C)CCc1ccc(Cl)cc1,630 µM,43%,,,
CC(C)(CN)c1ccccc1,7.88 µM,70%,,,
CN(C)CCc1ccccc1Br,3.46 µM,78%,,,
CNCCc1cccc(Cl)c1,0.501 µM,77%,,,
CCc1cc(OC)c(CCN)cc1OC,6.41 µM,32%,,,
COc1cc(F)c(CCN)c(F)c1,1.4 µM,90%,,,
C[C@H](CN)c1ccccc1,0.129 µM,104%,,,
NCCc1ccc(Cl)c(Cl)c1,3.43 µM,78%,,,

Compound,EC50 [1],Emax [2],Activity [3],Emax [4],EC50 [5]
Cc1ccc(CCN)cc1,4.38 µM,96%,,,
COc1ccc(CCN)cc1,5.98 µM,106%,,,
C[C@@H](CN)c1ccccc1,0.361 µM,97%,,,
NCC1(c2ccccc2)CC1,5.05 µM,79%,,,
CNCCc1ccc(Cl)cc1,7.43 µM,67%,,,
NCCc1cccc(F)c1,0.15 µM,93%,,,
NCCc1c(Cl)cccc1Cl,0.051 µM,94%,,,
NCCc1cccc(C(F)(F)F)c1,3.95 µM,69%,,,
CCc1ccc(CCN)cc1,9.1 µM,86%,,,
NCCc1ccccc1Cl,0.077 µM,72%,,,
NCCc1cccc(Br)c1,0.398 µM,75%,,,
CC(C)(N)Cc1ccccc1 [PHENTERMINE],5.47 µM,68%,,,
COc1cc(CCN)c(OC)cc1Br,7.19 µM,22%,,,
NCCc1c(F)cc(O)cc1F,0.767 µM,103%,,,
CN(C)CCc1ccccc1,100 µM,,,97.1%,1.49 µM
CN(C)CCc1cccc(Cl)c1,5.98 µM,62%,,,
NCCc1ccccc1O,0.614 µM,90%,,,
CC(C)C(CN)c1ccccc1 (stereo unspecified),9.95 µM,46%,,,
NCC(c1ccccc1)c1ccccc1,3.4 µM,70%,,,
NCCc1ccc(Cl)cc1,2.86 µM,104%,,,
Cc1ccccc1CCN,0.355 µM,97%,,,
NCCc1ccc(C(F)(F)F)cc1,11.6 µM,78%,,,
NCCc1cccc(Cl)c1,0.189 µM,105%,,,

Compound,EC50 [1],Emax [2],Activity [3],Emax [4],EC50 [5]
NCCc1ccccc1I,0.103 µM,109%,,,
CNCCc1ccccc1,0.387 µM,69%,,93.4%,0.25 µM
CN(C)CCc1cccc(Br)c1,8.3 µM,88%,,,
COc1cccc(CCN)c1,1.44 µM,73%,,,
Cc1cccc(CCN)c1,0.638 µM,93%,,,
COc1cc(CCN)c(OC)cc1C,6.48 µM,36%,,,
CNCCc1ccc(F)cc1,1.04 µM,63%,,,
CN(C)CCc1cccc(F)c1,4.32 µM,78%,,,
NCCc1ccc2c(c1)OCO2,5.03 µM,63%,,,
NCCc1ccc(Br)cc1,1.54 µM,98%,,,
NCCc1cccc(O)c1,1.74 µM,78%,,,
CNCCc1ccc(Br)cc1,6.54 µM,60%,,,
CNCCc1cccc(Br)c1,1.07 µM,71%,,,
NCCc1c(F)cccc1Cl,0.312 µM,94%,,,
CN(C)CCc1ccccc1Cl,0.687 µM,79%,,,
Cc1ccc(C)c(CCN)c1,0.377 µM,84%,,,
CN(C)CCc1ccc(Br)cc1,24.4 µM,40%,,,
NCCc1ccc(O)cc1 [TYRAMINE],0.731 µM,91%,,,
COc1cc(CCN)c(OC)cc1Cl,3.75 µM,30%,,,
C[C@H](N)Cc1ccccc1,,74%,,,
NCCc1ccccc1F,0.065 µM,91%,,,
CNCCc1ccccc1F,0.117 µM,75%,,,
COc1ccc(OC)c(CCN)c1,2.01 µM,69%,,,
